Results reported in ChEMBL document CHEMBL5058577, “EUbOPEN Chemogenomics Library 2 (Multiplex)” (2022).

System: U2OS
Experiment: Multiplex assay against U2OS
Type: toxicity, cell-based
Settings: human
Procedure, shortened: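 Hoechst33342, BioTracker Green Microtubule Cytoskeleton Dye, MitoTracker Red and Annexin V Alexa Fluor 680 were added to live cells at seeding, and imaging on a CQ1 microscope at 37°C and 5% CO2 followed compound addition. Gating by CellPathfinder machine learning separated cells into Hoechst high-intensity objects or normal cells, then normal cells into healthy, pyknosed or fragmented nuclei, then pyknosed cells into mitotic or apoptotic. Per cents of healthy-nucleus cells are reported for the tubulin, mitochondrial-mass and membrane-permeability phenotypes.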

[1] = 12 h, 1 µM, compound concentration 1 uM, replicate 1
[2] = 12 h, 1 µM, compound concentration 1 uM, replicate 2
[3] = 12 h, 10 µM, compound concentration 10 uM, replicate 1
[4] = 12 h, 10 µM, compound concentration 10 uM, replicate 2
[5] = 24 h, 1 µM, compound concentration 1 uM, replicate 1
[6] = 24 h, 1 µM, compound concentration 1 uM, replicate 2
[7] = 24 h, 10 µM, compound concentration 10 uM, replicate 1
[8] = 24 h, 10 µM, compound concentration 10 uM, replicate 2
[9] = 48 h, 1 µM, compound concentration 1 uM, replicate 1
[10] = 48 h, 1 µM, compound concentration 1 uM, replicate 2
[11] = 48 h, 10 µM, compound concentration 10 uM, replicate 1
[12] = 48 h, 10 µM, compound concentration 10 uM, replicate 2

SMILES: N[C@](CC1c2ccccc2Oc2ccccc21)(C(=O)O)[C@H]1C[C@@H]1C(=O)O
- Population Apoptotic (%) [1]: 80%
- Population Fragmented Nuclei (%) [1]: 22%
- Population Healthy Nuclei (%) [1]: 67%
- Population Hoechst High Intensity Objects (%) [1]: 1%
- Population Membrane Permeable-Phenotype (%) [1]: 6%
- Population Mitochondria Different-Phenotype (%) [1]: 2%
- Population Mitotic Cells (%) [1]: 20%
- Population Normal (%) [1]: 98%
- Population Pyknosed Nuclei (%) [1]: 9%
- Population Tubulin-Different-Phenotype (%) [1]: 4%
- Total Cell Count [1]: 218
- Population Apoptotic (%) [2]: 72%
- Population Fragmented Nuclei (%) [2]: 10%
- Population Healthy Nuclei (%) [2]: 79%
- Population Membrane Permeable-Phenotype (%) [2]: 1%
- Population Mitochondria Different-Phenotype (%) [2]: 8%
- Population Mitotic Cells (%) [2]: 27%
- Population Tubulin-Different-Phenotype (%) [2]: 3%
- Total Cell Count [2]: 114
- Population Apoptotic (%) [3]: 84%
- Population Fragmented Nuclei (%) [3]: 18%
- Population Healthy Nuclei (%) [3]: 72%
- Population Hoechst High Intensity Objects (%) [3]: 3%
- Population Membrane Permeable-Phenotype (%) [3]: 5%
- Population Mitochondria Different-Phenotype (%) [3]: 3%
- Population Mitotic Cells (%) [3]: 16%
- Population Normal (%) [3]: 96%
- Population Pyknosed Nuclei (%) [3]: 8%
- Population Tubulin-Different-Phenotype (%) [3]: 2%
- Total Cell Count [3]: 295
- Population Apoptotic (%) [4]: 83%
- Population Fragmented Nuclei (%) [4]: 19%
- Population Healthy Nuclei (%) [4]: 76%
- Population Hoechst High Intensity Objects (%) [4]: 0%
- Population Membrane Permeable-Phenotype (%) [4]: 7%
- Population Mitochondria Different-Phenotype (%) [4]: 0%
- Population Normal (%) [4]: 100%
- Population Pyknosed Nuclei (%) [4]: 4%
- Total Cell Count [4]: 141
- Population Apoptotic (%) [5]: 78%
- Population Fragmented Nuclei (%) [5]: 20%
- Population Healthy Nuclei (%) [5]: 70%
- Population Hoechst High Intensity Objects (%) [5]: 1%
- Population Membrane Permeable-Phenotype (%) [5]: 1%
- Population Mitochondria Different-Phenotype (%) [5]: 1%
- Population Mitotic Cells (%) [5]: 21%
- Population Normal (%) [5]: 98%
- Population Pyknosed Nuclei (%) [5]: 8%
- Population Tubulin-Different-Phenotype (%) [5]: 1%
- Total Cell Count [5]: 272
- Population Apoptotic (%) [6]: 63%
- Population Fragmented Nuclei (%) [6]: 14%
- Population Healthy Nuclei (%) [6]: 77%
- Population Hoechst High Intensity Objects (%) [6]: 0%
- Population Membrane Permeable-Phenotype (%) [6]: 4%
- Population Mitochondria Different-Phenotype (%) [6]: 5%
- Population Mitotic Cells (%) [6]: 36%
- Population Normal (%) [6]: 99%
- Population Tubulin-Different-Phenotype (%) [6]: 2%
- Total Cell Count [6]: 137
- Population Apoptotic (%) [7]: 80%
- Population Fragmented Nuclei (%) [7]: 13%
- Population Healthy Nuclei (%) [7]: 79%
- Population Hoechst High Intensity Objects (%) [7]: 3%
- Population Membrane Permeable-Phenotype (%) [7]: 3%
- Population Mitochondria Different-Phenotype (%) [7]: 3%
- Population Mitotic Cells (%) [7]: 20%
- Population Normal (%) [7]: 96%
- Population Pyknosed Nuclei (%) [7]: 7%
- Population Tubulin-Different-Phenotype (%) [7]: 1%
- Total Cell Count [7]: 365
- Population Apoptotic (%) [8]: 81%
- Population Fragmented Nuclei (%) [8]: 15%
- Population Healthy Nuclei (%) [8]: 77%
- Population Hoechst High Intensity Objects (%) [8]: 0%
- Population Membrane Permeable-Phenotype (%) [8]: 8%
- Population Mitochondria Different-Phenotype (%) [8]: 1%
- Population Mitotic Cells (%) [8]: 18%
- Population Normal (%) [8]: 99%
- Population Pyknosed Nuclei (%) [8]: 6%
- Population Tubulin-Different-Phenotype (%) [8]: 3%
- Total Cell Count [8]: 164
- Population Apoptotic (%) [9]: 89%
- Population Fragmented Nuclei (%) [9]: 14%
- Population Healthy Nuclei (%) [9]: 75%
- Population Hoechst High Intensity Objects (%) [9]: 2%
- Population Membrane Permeable-Phenotype (%) [9]: 3%
- Population Mitochondria Different-Phenotype (%) [9]: 1%
- Population Mitotic Cells (%) [9]: 10%
- Population Normal (%) [9]: 97%
- Population Pyknosed Nuclei (%) [9]: 9%
- Population Tubulin-Different-Phenotype (%) [9]: 1%
- Total Cell Count [9]: 403
- Population Apoptotic (%) [10]: 85%
- Population Fragmented Nuclei (%) [10]: 16%
- Population Healthy Nuclei (%) [10]: 72%
- Population Hoechst High Intensity Objects (%) [10]: 1%
- Population Membrane Permeable-Phenotype (%) [10]: 5%
- Population Mitochondria Different-Phenotype (%) [10]: 3%
- Population Mitotic Cells (%) [10]: 15%
- Population Normal (%) [10]: 98%
- Population Pyknosed Nuclei (%) [10]: 10%
- Population Tubulin-Different-Phenotype (%) [10]: 4%
- Total Cell Count [10]: 190
- Population Apoptotic (%) [11]: 90%
- Population Fragmented Nuclei (%) [11]: 15%
- Population Healthy Nuclei (%) [11]: 77%
- Population Hoechst High Intensity Objects (%) [11]: 1%
- Population Membrane Permeable-Phenotype (%) [11]: 4%
- Population Mitochondria Different-Phenotype (%) [11]: 3%
- Population Mitotic Cells (%) [11]: 10%
- Population Normal (%) [11]: 98%
- Population Pyknosed Nuclei (%) [11]: 7%
- Population Tubulin-Different-Phenotype (%) [11]: 2%
- Total Cell Count [11]: 554
- Population Apoptotic (%) [12]: 81%
- Population Fragmented Nuclei (%) [12]: 12%
- Population Healthy Nuclei (%) [12]: 78%
- Population Hoechst High Intensity Objects (%) [12]: 0%
- Population Membrane Permeable-Phenotype (%) [12]: 7%
- Population Mitochondria Different-Phenotype (%) [12]: 1%
- Population Mitotic Cells (%) [12]: 18%
- Population Normal (%) [12]: 100%
- Population Pyknosed Nuclei (%) [12]: 9%
- Population Tubulin-Different-Phenotype (%) [12]: 3%
- Total Cell Count [12]: 238
